Experimental findings from ChEMBL document CHEMBL5154918, “Synthesis and Biological Characterization of a Series of 2-Sulfonamidebenzamides as Allosteric Modulators of MrgX1” (ACS Med Chem Lett, 2022) are described below.

What is called AUC is concentration integrated over time. As a reminder, the half-life is the time in which the quantity being followed falls by half. A word on the clearance: it is a measure of how efficiently the substance is removed, as volume per time. For orientation: Ki means a measure of affinity in units of concentration, obtained from inhibition or displacement. A low value points to tighter binding. Usually Emax stands for the size of the effect at its maximum, as opposed to the concentration needed. What is called EC50 is the midpoint of the concentration-response curve. For orientation: Tmax means the time from dosing to the highest level. For orientation: Cmax means the maximum level reached in the sampled fluid or tissue.

The nature of data set [1]: Volume of distribution at steady state in Sprague-Dawley rat at 0.25 mg/kg, iv bolus injection administered as cassette dose. The data set is classed as ADME, organism-based. The following applies: in vivo, read-out: Vdss. The method in brief: (§1)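 Male Sprague–Dawley rats, 5-in-1 cassette, 0.25 mg/kg IV of each test article in DMSO:PEG400:EtOH:Saline (5:48:10:37). Plasma sampled at 0.0833, 0.25, 0.5, 1, 3, 4, 8 and 24 h, plus Day 2 at 0.25 h post dose.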

Data set [2] in a line: AUC in Sprague-Dawley rat at 0.25 mg/kg, iv bolus injection administered as cassette dose. Format: ADME, organism-based. On the set-up: dose 0.25 mg/kg, route iv. The note with it: in vivo. The method in brief:
as §1

The nature of data set [3]: Half life in Sprague-Dawley rat at 0.25 mg/kg, iv bolus injection administered as cassette dose. Format: ADME, organism-based. The following applies: in vivo. In outline:
as §1

The nature of data set [4]: Clearance in Sprague-Dawley rat at 0.25 mg/kg, iv bolus injection administered as cassette dose. The note with it: in vivo. The data set is classed as ADME, organism-based. The method in brief:
as §1

A further data set deals with Translocator protein (Homo sapiens, UniProt P30536). The experiment in a line: Binding affinity to peripheral benzodiazepine receptor (unknown origin).
Translocator protein, sequence (P30536 whole entry): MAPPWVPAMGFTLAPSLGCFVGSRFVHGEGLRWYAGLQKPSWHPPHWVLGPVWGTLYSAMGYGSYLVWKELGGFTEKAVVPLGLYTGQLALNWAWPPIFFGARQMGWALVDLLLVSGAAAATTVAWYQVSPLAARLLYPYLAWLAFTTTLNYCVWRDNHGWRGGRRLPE
Data set [5] has as its target T1, Mas-related G-protein coupled receptor member X1 (Homo sapiens, UniProt Q96LB2). The experiment in a line: Positive allosteric modulator activity at human MRGPRX1 expressed in HEK293 cells assessed as maximal efficacy at 5 uM in presence of BAM8-22 by Fluo4-dye based FLIPR assay relative to control. The data set is classed as cell-based. The following applies: filed as positive allosteric modulator.

Data set [6] addresses T1, Mas-related G-protein coupled receptor member X1. The experiment in a line: Positive allosteric modulator activity at human MRGPRX1 expressed in HEK293 cells in presence of BAM8-22 by Fluo4-dye based FLIPR assay. Format: cell-based. The method in brief: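 HEK293 cells expressing MrgX1. Compounds tested in the presence of 10 nM BAM8-22. Emax normalized to control compound ML382; mean ± SEM of n = 2 experiments.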

A short description of data set [7]: Microsomal stability in human liver microsomes assessed as intrinsic clearance. Format: ADME, Microsome. The note with it: read-out: CLH. The method in brief:
(§2)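 Intrinsic clearance measured in human and mouse liver microsomes. Hepatic clearance predicted from it with the well-stirred organ CL model, binding terms excluded.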
In general terms: Microsomes from liver hold many membrane-bound enzymes, among them those of drug oxidation.

A short description of data set [8]: Microsomal stability in mouse liver microsomes assessed as intrinsic clearance. Format: ADME, Microsome. The note with it: read-out: CLH. The method in brief:
as §2

A short description of data set [9]: Plasma protein binding in human assessed as unbound fraction. Format: ADME, cell-free. The following applies: read-out: PPB. In outline: (§3)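 Equilibrium dialysis in human and mouse plasma; results expressed as […] fraction unbound.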
Data set [10] can be described thus: Plasma protein binding in mouse assessed as unbound fraction. The data set is classed as ADME, cell-free. The following applies: read-out: PPB. In outline: as §3
Data set [11] is described as follows: Drug concentration in Sprague-Dawley rat plasma at 0.25 mg/kg measured up to 48.25 hrs. Format: ADME, organism-based. The method in brief: (§4)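 Brain sampled on Day 2 at 0.25 h, with matching plasma, after a 0.25 mg/kg IV cassette dose (5-in-1) in male Sprague–Dawley rats. Vehicle was DMSO:PEG400:EtOH:Saline (5:48:10:37). Kp is total brain/plasma concentration ratio.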

Data set [12] can be described thus: Drug concentration in Sprague-Dawley rat brain at 0.25 mg/kg measured up to 48.25 hrs. The data set is classed as ADME, organism-based. The note with it: read-out: Ct. In outline: as §4
Data set [13] can be described thus: Ratio of drug concentration in brain to plasma in Sprague-Dawley rat at 0.25 mg/kg measured after 15 mins. Format: ADME, organism-based. The note with it: brain and plasma. The method in brief:
as §4

Data set [14] in a line: Half life in mouse at 2 mg/kg, ip administered as discrete dose. Format: ADME, organism-based. The note with it: in vivo. The method in brief:
(§5)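 Discrete (single-compound) mouse PK, dosed IP at 2 mg/kg in 10% DMSO/10% cremophor EL/30% PEG400/50% water. Plasma and brain concentrations measured; brain:plasma ratio reported.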

The nature of data set [15]: Tmax in mouse at 2 mg/kg, ip administered as discrete dose. Format: ADME, organism-based. The note with it: in vivo. In outline:
as §5

The nature of data set [16]: Cmax in mouse at 2 mg/kg, ip administered as discrete dose. On the set-up: dose 2 mg/kg, route ip. Format: ADME, organism-based. The following applies: in vivo. The method in brief:
as §5

Data set [17] in a line: AUC in mouse at 2 mg/kg, ip administered as discrete dose. On the set-up: dose 2 mg/kg, route ip. The note with it: in vivo. The data set is classed as ADME, organism-based. In outline:
as §5

Data set [18] can be described thus: Ratio of drug concentration in brain to plasma in mouse at 2 mg/kg, ip administered as discrete dose. The data set is classed as ADME, organism-based. The following applies: brain and plasma, read-out: BPR. In outline: as §5
A further data set has as its target D(1B) dopamine receptor (Homo sapiens, UniProt P21918). The experiment in a line: Binding affinity to D5 receptor (unknown origin).
The next data set deals with Histamine H1 receptor (Homo sapiens, UniProt P35367). The experiment in a line: Binding affinity to H1 receptor (unknown origin).
Histamine H1 receptor, sequence (P35367 whole entry): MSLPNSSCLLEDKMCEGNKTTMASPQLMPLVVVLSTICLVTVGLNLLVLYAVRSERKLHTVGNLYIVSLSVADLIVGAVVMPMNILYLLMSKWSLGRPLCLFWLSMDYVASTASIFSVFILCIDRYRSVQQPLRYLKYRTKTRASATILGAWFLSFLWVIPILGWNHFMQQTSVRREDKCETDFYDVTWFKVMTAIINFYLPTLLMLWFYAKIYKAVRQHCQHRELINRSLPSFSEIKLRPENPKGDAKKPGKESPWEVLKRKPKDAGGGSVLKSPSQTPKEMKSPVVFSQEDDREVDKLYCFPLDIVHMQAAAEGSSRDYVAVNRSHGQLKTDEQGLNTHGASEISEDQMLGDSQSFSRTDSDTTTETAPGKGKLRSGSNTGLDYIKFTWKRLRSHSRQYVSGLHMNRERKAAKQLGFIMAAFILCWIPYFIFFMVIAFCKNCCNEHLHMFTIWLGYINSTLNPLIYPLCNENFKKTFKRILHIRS

Where only a bound is given, the exact number is not on record here.

T1 sequence (Q96LB2 whole entry): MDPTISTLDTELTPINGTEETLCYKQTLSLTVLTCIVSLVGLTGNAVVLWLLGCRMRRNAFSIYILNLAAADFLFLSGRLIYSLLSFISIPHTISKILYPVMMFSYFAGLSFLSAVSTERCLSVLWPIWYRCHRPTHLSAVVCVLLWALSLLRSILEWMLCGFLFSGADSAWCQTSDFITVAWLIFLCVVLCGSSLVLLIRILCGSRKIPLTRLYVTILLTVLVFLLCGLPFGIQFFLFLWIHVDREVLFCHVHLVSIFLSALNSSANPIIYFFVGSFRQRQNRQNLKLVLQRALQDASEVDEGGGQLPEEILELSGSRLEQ
D(1B) dopamine receptor, sequence (P21918 whole entry): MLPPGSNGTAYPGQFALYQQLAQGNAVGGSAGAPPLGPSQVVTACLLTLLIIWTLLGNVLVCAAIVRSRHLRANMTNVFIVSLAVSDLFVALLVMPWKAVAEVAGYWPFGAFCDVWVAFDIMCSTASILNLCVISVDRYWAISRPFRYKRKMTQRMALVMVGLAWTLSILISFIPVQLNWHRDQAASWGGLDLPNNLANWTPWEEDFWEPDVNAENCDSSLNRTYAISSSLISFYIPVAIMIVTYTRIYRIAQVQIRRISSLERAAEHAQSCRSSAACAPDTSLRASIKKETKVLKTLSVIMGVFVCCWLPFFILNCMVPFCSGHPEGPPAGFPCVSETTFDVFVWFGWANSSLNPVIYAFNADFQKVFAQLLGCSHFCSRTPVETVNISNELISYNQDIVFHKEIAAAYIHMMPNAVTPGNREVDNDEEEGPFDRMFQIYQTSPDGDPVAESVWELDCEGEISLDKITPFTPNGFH

Regarding `CCOc1ccc(F)cc1NC(=O)c1ccccc1NS(=O)(=O)C1CC1`, the Vd in data set [1] was determined as 0.52 L/kg. For the same compound, the AUC in [2] is 119 ng·h/mL; in data set [17] it was 69 ng·h/mL. The half-life is 28.8 min in data set [3] and 10.8 min in [14]. In addition, the clearance in [4] was found to be 36.7 mL/min/kg. The values for the Ki on Translocator protein, on D(1B) dopamine receptor and at Histamine H1 receptor were 271 nM, greater than 4 µM and greater than 4000 nM, respectively. Further, the Emax in data set [5] stood at 82.2%. Moreover, the half-maximal effective concentration (EC50) in data set [6] was found to be 14 nM. The CLint scaled in data set [7] was found to be 79.1 mL/min/kg; in data set [8], 1660 mL/min/kg. Also, the figures for the fraction unbound in data set [9] and in [10] were 0.004 and 0.022, respectively. The concentration at 48.25 h in [11] worked out at 79.6 ng/mL; in data set [12], 23.6 ng/g. Moreover, the Kp at 0.25 h in data set [13] turned out to be 0.29. In [15], the Tmax worked out at 10.2 min. The compound also showed a Cmax in [16] of 259 ng/mL. The Kp in data set [18] was found to be 0.32.

Take `CCOc1ccc(F)cc1NC(=O)c1cc(C)ccc1NS(=O)(=O)C1CC1`: the Vd in data set [1] was 1.2 L/kg. In [2], this compound registered an AUC of 66.2 ng·h/mL. The compound also showed a half-life in data set [3] of 25.2 min. Moreover, the clearance in data set [4] is 63.1 mL/min/kg. Also, in data set [5], the Emax was determined as 106%. For the same compound, the EC50 in [6] was determined as 69 nM. Further, the CLint scaled in data set [7] is 114 mL/min/kg; in data set [8], 1100 mL/min/kg. Besides, the fraction unbound amounted to 0.003 in [9] and 0.012 in [10]. Moreover, the concentration at 48.25 h in [11] came out at 61.5 ng/mL; in data set [12], 35.1 ng/g. Moreover, the Kp at 0.25 h in data set [13] worked out at 0.57. On Histamine H1 receptor, this compound displayed a Ki of 1090 nM.

Take `CCOc1ccc(F)cc1NC(=O)c1cc(F)ccc1NS(=O)(=O)C1CC1`: the Vd in [1] was found to be 0.34 L/kg. Besides, the AUC in data set [2] worked out at 304 ng·h/mL; in data set [17], 426 ng·h/mL. Also, the half-life in [3] was 24.6 min; in data set [14], 7.2 min. For the same compound, in [4], the clearance was 14.1 mL/min/kg. Further, the Ki at Translocator protein came to 71 nM. The Emax in data set [5] is 127%. Moreover, in data set [6], the EC50 worked out at 13 nM. The CLint scaled was determined as 59.4 mL/min/kg in data set [7] and 980 mL/min/kg in data set [8]. For the same compound, the values for the fraction unbound in [9] and in data set [10] were 0.002 and 0.011, respectively. Also, the concentration at 48.25 h was determined as 297 ng/mL in [11] and 55.9 ng/g in [12]. Further, the Kp at 0.25 h in data set [13] worked out at 0.19. Also, the Tmax in data set [15] stood at 10.2 min. This compound also returned a Cmax in data set [16] of 1280 ng/mL. In addition, the Kp in data set [18] worked out at 0.2.
